The source of these data is ChEMBL document CHEMBL1641385, “Mammea E/BB, an isoprenylated dihydroxycoumarin protonophore that potently uncouples mitochondrial electron transport, disrupts hypoxic signaling in tumor cells” (J Nat Prod, 2010).

Each structure is given as a SMILES string. Calls of active or inactive are those of the source. The calls are words filed in the database; no cut-off is given here.

Test [1] has as its target T1, Hypoxia inducible factors; HIF-1-alpha, HIF-2-alpha (Homo sapiens, UniProt Q16665+Q99814). Nature of the test: Inhibition of hypoxia-induced HIF1 activation in human T47D cells by HRE3-TK-luciferase reporter gene assay. Format: cell-based.
Test [2] addresses T1, Hypoxia inducible factors; HIF-1-alpha, HIF-2-alpha. Nature of the test: Inhibition of 1, 10-phenanthroline-induced HIF1 activation in human T47D cells by HRE3-TK-luciferase reporter gene assay. The class given is cell-based.
The subject of test [3] is T47D. Put plainly: Cytotoxicity against human T47D cells. Format: cell-based.
Test [4] deals with T1, Hypoxia inducible factors; HIF-1-alpha, HIF-2-alpha. Nature of the test: Inhibition of hypoxia-induced HIF1 activation in human PC3 cells by HRE3-TK-luciferase reporter gene assay. The class given is cell-based. Conditions: pc-3. Put shortly: (§1)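 HIF-1 activity measured with the pHRE3-TK-Luc luciferase reporter in PC-3 cells. Cycloheximide 100 µM served as the positive control. Run in triplicate, representative of two independent experiments. IC50 reported with 95% CI.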

Test [5] has the same target. Nature of the test: Inhibition of 1, 10-phenanthroline-induced HIF1 activation in human PC3 cells by HRE3-TK-luciferase reporter gene assay. The class given is cell-based. Conditions: pc-3. Put shortly: as §1
(A reporter such as luciferase makes a cellular process visible.)

Test [6] has the same target. Nature of the test: Inhibition of HIF1-mediated secreted VEGF expression in hypoxia-stimulated human T47D cells by […]. Format: cell-based. Put shortly: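 T47D cells treated with compound (1, 3, 10 µM) under hypoxia (1% O2, 16 h). Secreted VEGF in conditioned medium quantified by ELISA and normalized to cellular protein (micro BCA). n = 3 from one experiment, representative of two. One-way ANOVA with Bonferroni post hoc.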

The target is the same in test [7]. Put plainly: Inhibition of HIF1-mediated proliferation of hypoxia-stimulated human SK-BR-3 cells after 48 hrs by SRB assay. Format: cell-based. Put shortly:
(§2)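 Exponentially growing cells were seeded at 30,000/well and held overnight at 37 °C in DMEM/F12 with 10% FBS and pen/strep. Compound (0.31–20 µM) was added in serum-free medium for 48 h. Viability was read by sulforhodamine B. % Inhibition = [1 − (ODtreated/ODcontrol)] × 100, from triplicate wells.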

For test [8] the target is unchanged. Put plainly: Inhibition of HIF1-mediated proliferation of hypoxia-stimulated human MDA-MB-231 cells after 48 hrs by SRB assay. The class given is cell-based. The procedure, abridged:
as §2
(In general: In SRB staining, fixed cells bind dye roughly in proportion to their protein.)

The target is the same in test [9]. Put plainly: Inhibition of HIF1-mediated proliferation of hypoxia-stimulated human PC3 cells after 48 hrs by SRB assay. Conditions: PC-3. The class given is cell-based. Put shortly: as §2
Test [10] has the same target. Nature of the test: Inhibition of HIF1-mediated proliferation of hypoxia-stimulated human T47D cells at 20 uM after 48 hrs by SRB assay. Format: cell-based. Put shortly:
as §2

For test [11] the target is unchanged. Nature of the test: Inhibition of HIF1-mediated proliferation of hypoxia-stimulated human SK-BR-3 cells at 20 uM after 48 hrs by SRB assay. Format: cell-based. The procedure, abridged:
as §2

Test [12] has the same target. Nature of the test: Inhibition of HIF1-mediated proliferation of hypoxia-stimulated human MDA-MB-231 cells at 20 uM after 48 hrs by SRB assay. The class given is cell-based. Put shortly: as §2
Test [13] has the same target. Put plainly: Inhibition of HIF1-mediated proliferation of hypoxia-stimulated human PC3 cells at 20 uM after 48 hrs by SRB assay. Format: cell-based. Conditions: PC-3. Put shortly: as §2
For test [14] the target is unchanged. Put plainly: Inhibition of HIF1-mediated proliferation of hypoxia-stimulated human T47D cells at 0.31 to 20 uM after 48 hrs by SRB assay. Format: cell-based. The procedure, abridged:
as §2

The target is the same in test [15]. Nature of the test: Inhibition of HIF1-mediated proliferation of hypoxia-stimulated human SK-BR-3 cells at 0.31 to 20 uM after 48 hrs by SRB assay. Format: cell-based. The procedure, abridged: as §2
Test [16] has the same target. Put plainly: Inhibition of HIF1-mediated proliferation of hypoxia-stimulated human MDA-MB-231 cells at 0.31 to 20 uM after 48 hrs by SRB assay. Format: cell-based. Put shortly: as §2
Test [17] has the same target. Put plainly: Inhibition of HIF1-mediated proliferation of hypoxia-stimulated human PC3 cells at 0.31 to 20 uM after 48 hrs by SRB assay. The class given is cell-based. Conditions: PC-3. Put shortly: as §2
The target is the same in test [18]. Nature of the test: Inhibition of HIF1-mediated proliferation of hypoxia-stimulated human SK-BR-3 cells up to 20 uM after 16 hrs by SRB assay. Format: cell-based. The procedure, abridged:
(§3)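 Short-term viability: cells exposed to compound at up to 20 µM for 16 h under hypoxia (1% O2), then read by sulforhodamine B and expressed as % inhibition of untreated control.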

For test [19] the target is unchanged. Put plainly: Inhibition of HIF1-mediated proliferation of hypoxia-stimulated human T47D cells up to 20 uM after 16 hrs by SRB assay. The class given is cell-based. Put shortly:
as §3

Test [20] shares this target. Put plainly: Inhibition of HIF1-mediated proliferation of hypoxia-stimulated human MDA-MB-231 cells up to 20 uM after 16 hrs by SRB assay. Format: cell-based. The procedure, abridged:
as §3

For test [21] the target is unchanged. Put plainly: Inhibition of HIF1-mediated proliferation of hypoxia-stimulated human PC3 cells up to 20 uM after 16 hrs by SRB assay. Format: cell-based. The note with it: PC-3. The procedure, abridged: as §3
Test [22] deals with MDA-MB-231. Nature of the test: Inhibition of human MDA-MB-231 cell migration at 5 to 20 uM after 22 hrs under normoxic condition. The class given is functional, cell-based. Put shortly: (§4)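 Confluent MDA-MB-231 monolayers were scratched with pipet tips. Compound (5 or 20 µM) was added for 22 h under normoxia (95% air:5% CO2) or hypoxia (1% O2:94% N2:5% CO2). Cells were then fixed, stained and imaged. Parallel viability was checked by sulforhodamine B, as % of untreated control under matching oxygen conditions.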

In test [23] the test system is MDA-MB-231. Put plainly: Inhibition of human MDA-MB-231 cell migration at 5 to 20 uM after 22 hrs under hypoxic condition. The class given is functional, cell-based. Put shortly:
as §4

Test [24] deals with T1, Hypoxia inducible factors; HIF-1-alpha, HIF-2-alpha. Nature of the test: Inhibition of HIF1-mediated migration of human MDA-MB-231 cells at 20 uM by wound healing assay. The class given is cell-based. The procedure, abridged:
as §4

Test [25] deals with T47D. Put plainly: Effect on cellular respiration in human T47D cells assessed as increase in oxygen consumption at 1 uM. The class given is functional. The procedure, abridged:
(§5)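 Oxygen consumption of intact T47D cells monitored with a Clark-type electrode. Rate with compound expressed as % control (compound rate/control rate). n = 3; FCCP run as positive control.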

Test [26] concerns T47D. Nature of the test: Effect on cellular respiration in human T47D cells assessed as decrease in oxygen consumption at 10 uM. The class given is functional. The procedure, abridged: as §5
Test [27] deals with T47D. Put plainly: Induction of state 4 respiration of human T47D cells. The class given is functional, cell-based. The procedure, abridged: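 T47D respiration measured by Clark-type electrode. Oligomycin (1 µM final) added to establish state 4 respiration, then compound added at specified concentrations to test resumption of oxygen consumption; FCCP used as positive control.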

For test [28], the system named is T47D. Nature of the test: Effect on cellular respiration in human T47D cells assessed as increase in oxygen consumption at 1 uM in presence of mitochondrial uncoupler FCCP. Format: functional, cell-based.
Test [29] deals with T47D. Put plainly: Effect on cellular respiration in human T47D cells assessed as decrease in oxygen consumption at 10 uM n presence of mitochondrial uncoupler FCCP. Format: functional, cell-based.
Test [30] deals with T47D. Nature of the test: Decrease in mitochondrial membrane potential in human T47D cells 1 to 10 uM after 15 mins by TMRM assay. Format: functional, cell-based. The procedure, abridged:
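T47D cells seeded at 100,000/well on chambered coverglass overnight, then switched to TES buffer (20 mM, pH 7.3) with salts, 5 mM glucose, 0.3% BSA and 2 nM TMRM. Loaded 1 h 15 min at 37 °C, then compound added for 15 min. Live-cell epifluorescence imaging; FCCP as reference.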

Test [31] addresses T1, Hypoxia inducible factors; HIF-1-alpha, HIF-2-alpha. Conditions: T47D, at 1 to 10 µM.

As to `CCC(C)C(=O)c1c(O)c(CC=C(C)C)c(O)c2c(C(CC)OC(C)=O)cc(=O)oc12` (centres undefined), the IC50 (usually the point on the concentration scale where inhibition reaches its midpoint) is 960 nM in test [1]; 890 nM in test [2]; greater than 20000 nM in the test with T47D [3]; 2000 nM in test [4]; 6500 nM in test [5]. In addition, the inhibition (in general, the change of the read-out against control, counted positive when it falls) was “Dose-dependent effect” in test [6]; “Dose-dependent effect” in test [7]; “Dose-dependent effect” in test [8]; “Dose-dependent effect” in [9]; 54% in test [10]; 53% in test [11]. Further, the inhibition worked out at 52% in test [12]; 40% in test [13]; 50% in test [14]; 50% in test [15]; 50% in test [16]; 40% in test [17]. Further, the inhibition in [18] was less than 30%; in [19] it was less than 30%; in test [20] it was less than 30%; in test [21], less than 30%; in test [24] it was 25%. Further, the outcome in the test with MDA-MB-231 [22], in the test on MDA-MB-231 [23], with T47D [27], with T47D [28] and with T47D [29] was Active. The Activity in the test with T47D [25] is on record as 30%. Further, the inhibition at 10 µM in the test on T47D [26] was 50%. The inhibition result in the test on T47D [30] is “Active”. Moreover, the inhibition result in test [31] is “inactive”.

In the case of `N#CC(C#N)=NNc1ccc(OC(F)(F)F)cc1`, the IC50 was determined as 510 nM in [1] and 310 nM in test [2]. Further, in test [31], the inhibition result is “Active”.
